# Measurements reported in ChEMBL document CHEMBL1926577, “Novel 1,3,4-heterodiazole analogues: synthesis and in-vitro antitumor activity” (2012).
# Assays:
# Assay type in all cases: functional
# [1] = Growth inhibition of human ovarian cancer cells after 48 hrs by coulter counter method; settings: Cancer cell lines
# Outline: (§1)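 NCI 60-line panel cells. Compound is dissolved in DMSO and diluted in phosphate-buffered saline, with final DMSO below 1%. It is added in duplicate wells to cultures at 6 × 10⁴ cells/ml and held at 37 °C, 5% CO₂, humidified, for 48 h. Cells are diluted 10-fold in saline, counted by Coulter counter and dilution-corrected. Vehicle controls contain PBS plus DMSO.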
# [2] = Growth inhibition of human renal cancer cells after 48 hrs by coulter counter method; settings: Cancer cell lines; outline: as §1
# [3] = Growth inhibition of human prostate cancer cells after 48 hrs by coulter counter method; settings: Cancer cell lines; outline: as §1
# [4] = Growth inhibition of human breast cancer cells after 48 hrs by coulter counter method; settings: Cancer cell lines; outline: as §1
# [5] = Growth inhibition of human leukemia cells after 48 hrs by coulter counter method; settings: Leukemia cell; outline: as §1
# NSCLC = assay: Growth inhibition of human NSCLC cells after 48 hrs by coulter counter method; outline: as §1
# [6] = Growth inhibition of human colon cancer cells after 48 hrs by coulter counter method; settings: Cancer cell lines; outline: as §1
# [7] = Growth inhibition of human CNS cancer cells after 48 hrs by coulter counter method; settings: Cancer cell lines; outline: as §1
# Melanoma cell = assay: Growth inhibition of human Melanoma cells after 48 hrs by coulter counter method; outline: as §1
# [8] = read-out: LC50 (the source's name)
structure (smiles),measurement,setting,value
O=c1[nH]cc(F)c(=O)[nH]1 [FLUOROURACIL],GI50,[1],61.4 µM
same,TGI,[1],> 100 µM
same,GI50,[2],45.6 µM
same,TGI,[2],> 100 µM
same,CC50,[2]; [8],> 100 µM
same,GI50,[3],22.7 µM
same,TGI,[3],> 100 µM
same,GI50,[4],76.4 µM
same,TGI,[4],> 100 µM
same,CC50,[4]; [8],> 100 µM
same,TGI,[5],> 100 µM
same,CC50,[5]; [8],> 100 µM
same,GI50,NSCLC,> 100 µM
same,TGI,NSCLC,> 100 µM
same,CC50,NSCLC; [8],> 100 µM
same,GI50,[6],8.4 µM
same,TGI,[6],> 100 µM
same,TGI,[7],> 100 µM
same,CC50,[7]; [8],> 100 µM
same,TGI,Melanoma cell,> 100 µM
